Calls of active or inactive are those of the source. No cut-off for these calls is given here.

Experimental findings from ChEMBL document CHEMBL1157268, “ent-Labdane diterpenoids from Andrographis paniculata” (2006) are described below.

One test concerns Aspergillus niger. The experiment in a line: Antimicrobial activity against Aspergillus niger at 10 ug/ml by disk diffusion assay. The format is functional, organism-based. The procedure, abridged: (§1)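 Qualitative screen on agar plates: each diterpenoid applied to disks at 10 µg/mL and tested in parallel against eight strains (B. subtilis, S. aureus, E. coli, M. luteus, S. lutea, C. albicans, C. sake, A. niger). Growth inhibition was scored as a clear inhibition zone around the disk, with zone diameter in mm as the read-out.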
For orientation: A growth-free zone around the sample is the usual read-out of agar diffusion tests.

Another test has as its system Staphylococcus aureus. The experiment in a line: Antimicrobial activity against Staphylococcus aureus at 10 ug/ml by disk diffusion assay. In kind it is functional, organism-based. The procedure, abridged: as §1
In another test the test system is Micrococcus luteus. Put plainly: Antimicrobial activity against Micrococcus luteus at 10 ug/ml by disk diffusion assay. The format is functional, organism-based. In a few lines: as §1
A further test concerns [Candida] sake. Put plainly: Antimicrobial activity against Candida sake at 10 ug/ml by disk diffusion assay. In kind it is functional, organism-based. The procedure, abridged: as §1
A further test relates to Candida albicans. The experiment in a line: Antimicrobial activity against Candida albicans at 10 ug/ml by disk diffusion assay. In kind it is functional, organism-based. In a few lines:
as §1

The test system of another test is Bacillus subtilis. The experiment in a line: Antimicrobial activity against Bacillus subtilis at 10 ug/ml by disk diffusion assay. The settings on record: for zone of inhibition at 10 µg/mL: read-out: IZ. The format is functional. In a few lines:
as §1

A further test has as its system Escherichia coli. Put plainly: Antimicrobial activity against Escherichia coli at 10 ug/ml by disk diffusion assay. In kind it is functional, organism-based. In a few lines: as §1

As to `C=C1CC[C@@H]2C(C)(C)[C@H](O[C@@H]3O[C@H](CO)[C@@H](O)[C@H](O)[C@H]3O)CC[C@@]2(C)[C@@H]1CCC1=CCOC1=O`, the result (in the test on Aspergillus niger; with Staphylococcus aureus; in the test on Micrococcus luteus; in test [Candida] sake; in the test with Candida albicans; in the test on Bacillus subtilis) was inactive. The outcome in the test with Escherichia coli was inactive.

For the molecule `C=C1CC[C@@H]2[C@](C)(CO)[C@H](O)CC[C@@]2(C)[C@@H]1/C=C/C1=CCOC1=O`, the result (with Aspergillus niger; in the test on Staphylococcus aureus; with Micrococcus luteus; in test [Candida] sake; with Candida albicans; with Escherichia coli) was inactive. The zone of inhibition at 10 µg/mL in the test with Bacillus subtilis was 7 mm.

`C=C1CC[C@@H]2[C@](C)(CO)[C@H](O[C@@H]3O[C@H](CO)[C@@H](O)[C@H](O)[C@H]3O)CC[C@@]2(C)[C@@H]1C/C=C1/C(=O)OC[C@H]1O`: the outcome (with Aspergillus niger; with Staphylococcus aureus; with Micrococcus luteus; in test [Candida] sake; in the test on Candida albicans; in the test on Bacillus subtilis) was inactive. Besides, in the test with Escherichia coli, the result was inactive.

`C=C1CC[C@@H]2[C@](C)(CO)[C@H](O)CC[C@@]2(C)[C@@H]1C(O)/C=C1\CCOC1=O` (stereo not given in full): the result (in the test on Aspergillus niger; in the test on Staphylococcus aureus; in the test on Micrococcus luteus; in test [Candida] sake; in the test on Candida albicans; in the test with Bacillus subtilis) was inactive. Moreover, the result in the test on Escherichia coli was inactive.

As to `C=C1CC[C@@H]2[C@](C)(CO)[C@H](O)CC[C@@]2(C)[C@@H]1C/C=C1/C(=O)OC[C@H]1O`, the outcome (in the test on Aspergillus niger; in the test with Staphylococcus aureus; in the test with Micrococcus luteus; in test [Candida] sake; in the test with Candida albicans; with Bacillus subtilis) was inactive. Also, the outcome in the test on Escherichia coli was inactive.

Take `C=C1CC[C@@H]2[C@](C)(CO[C@@H]3O[C@H](CO)[C@@H](O)[C@H](O)[C@H]3O)[C@H](O)CC[C@@]2(C)[C@@H]1/C=C/C1=CCOC1=O`: the result (with Aspergillus niger; with Staphylococcus aureus; in the test on Micrococcus luteus; in test [Candida] sake; with Candida albicans; in the test on Bacillus subtilis) was inactive. The outcome with Escherichia coli was inactive.

For the molecule `C[C@]1(CO)[C@H]2CC[C@H](CO)[C@@H](CCC3=CCOC3=O)[C@]2(C)CC[C@H]1O`, the outcome (with Aspergillus niger; in the test on Staphylococcus aureus; in the test on Micrococcus luteus; in test [Candida] sake; in the test with Candida albicans; with Bacillus subtilis) was inactive. Also, in the test on Escherichia coli, the result was inactive.

Take `C=C1CC[C@@H]2[C@](C)(CO[C@@H]3O[C@H](CO)[C@@H](O)[C@H](O)[C@H]3O)[C@H](O)CC[C@@]2(C)[C@@H]1CCC1=CCOC1=O`: the outcome (in the test with Aspergillus niger; in the test with Staphylococcus aureus; in the test on Micrococcus luteus; in test [Candida] sake; in the test on Candida albicans; in the test with Bacillus subtilis) was inactive. For the same molecule, in the test on Escherichia coli, the result was inactive.

In the case of `C=C1CC[C@@H]2[C@](C)(CO)[C@H](O)CC[C@@]2(C)[C@@H]1C[C@@H](O)C1=CCOC1=O`, the result (in the test with Aspergillus niger; with Staphylococcus aureus; with Micrococcus luteus; in test [Candida] sake; in the test on Candida albicans; in the test with Escherichia coli) was inactive. Moreover, in the test on Bacillus subtilis, the zone of inhibition at 10 µg/mL came out at 7 mm.

In the case of `C=C1CC[C@@H]2[C@](C)(CO)CCC[C@@]2(C)[C@@H]1CCC1=CCOC1=O` [ANDROGRAPANIN], the outcome (in the test with Aspergillus niger; in the test on Staphylococcus aureus; in the test with Micrococcus luteus; in test [Candida] sake; in the test with Candida albicans; in the test with Escherichia coli) was inactive. Also, the zone of inhibition at 10 µg/mL with Bacillus subtilis was determined as 7 mm.

For the molecule `C=C1CCC2C(C)(CO)C(O)CCC2(C)C1/C=C/C1=CC(C2(CCC3=CCOC3=O)C(=C)CCC3C(C)(CO)C(O)CCC32C)OC1=O` (stereo not given), the result (in the test with Aspergillus niger; with Staphylococcus aureus; in the test on Micrococcus luteus; in test [Candida] sake; in the test on Candida albicans; with Bacillus subtilis) was inactive. The result with Escherichia coli was inactive.

Regarding `C=C1CC[C@H]2[C@@](C)(CCC[C@@]2(C)C(=O)O[C@@H]2O[C@H](CO)[C@@H](O)[C@H](O)[C@H]2O)[C@@H]1CC/C(=C/CO)CO`, the result (in the test on Aspergillus niger; in the test on Staphylococcus aureus; in the test with Micrococcus luteus; in test [Candida] sake; in the test on Candida albicans; with Bacillus subtilis) was inactive. The outcome with Escherichia coli was inactive.

As to `C=C1CC[C@@H]2[C@](C)(CO)[C@H](O)CC[C@@]2(C)[C@@H]1C/C=C1\C(=O)OCC1O` (stereo not given in full) [ISOANDROGRAPHOLIDE], the result (in the test on Aspergillus niger; in the test on Staphylococcus aureus; with Micrococcus luteus; in test [Candida] sake; in the test on Candida albicans; in the test on Escherichia coli) was inactive. Moreover, in the test on Bacillus subtilis, the zone of inhibition at 10 µg/mL worked out at 7 mm.

Regarding `C=C1CC[C@@H]2[C@](C)(CO[C@@H]3O[C@H](CO)[C@@H](O)[C@H](O)[C@H]3O)[C@H](O)CC[C@@]2(C)[C@@H]1C/C=C1/C(=O)OC[C@H]1O`, the result (in the test on Aspergillus niger; in the test with Staphylococcus aureus; with Micrococcus luteus; in test [Candida] sake; with Candida albicans; in the test on Bacillus subtilis) was inactive. Also, the outcome in the test with Escherichia coli was inactive.

Take `C=C1CC[C@@H]2[C@](C)(CO)[C@H](O)CC[C@@]2(C)[C@@H]1CCC1=CCOC1=O`: the result (with Aspergillus niger; in the test on Staphylococcus aureus; with Micrococcus luteus; in test [Candida] sake; with Candida albicans; in the test with Bacillus subtilis) was inactive. Further, the result with Escherichia coli was inactive.

Consider `C=C1CC[C@@H]2[C@](C)(CO)[C@H](O)CC[C@@]2(C)[C@@H]1C[C@@H](O)C1C(=O)OC[C@H]1O` (stereo not given in full), for which the result (in the test on Aspergillus niger; in the test on Staphylococcus aureus; in the test on Micrococcus luteus; in test [Candida] sake; in the test on Candida albicans; with Bacillus subtilis) was inactive. Moreover, the result in the test with Escherichia coli was inactive.

As to `C=C1CC[C@@H]2[C@](C)(CO[C@@H]3O[C@H](CO)[C@@H](O)[C@H](O)[C@H]3O[C@@H]3OC[C@](O)(CO)[C@H]3O)CCC[C@@]2(C)[C@@H]1CCC1=CCOC1=O`, the outcome (with Aspergillus niger; with Staphylococcus aureus; in the test on Micrococcus luteus; in test [Candida] sake; in the test with Candida albicans; in the test on Bacillus subtilis) was inactive. In addition, the outcome with Escherichia coli was inactive.

With `C=C1CC[C@@H]2[C@](C)(CO[C@@H]3O[C@H](CO)[C@@H](O)[C@H](O)[C@H]3O)CCC[C@@]2(C)[C@@H]1CCC1=CCOC1=O`, the result (in the test on Aspergillus niger; with Staphylococcus aureus; in the test on Micrococcus luteus; in test [Candida] sake; in the test on Candida albicans; in the test with Bacillus subtilis) was inactive. Also, the outcome in the test on Escherichia coli was inactive.

As to `C[C@]1(CO)[C@H]2CC[C@]3(CO3)[C@@H](CCC3=CCOC3=O)[C@]2(C)CC[C@H]1O`, the result (with Aspergillus niger; in the test with Staphylococcus aureus; with Micrococcus luteus; in test [Candida] sake; with Candida albicans; in the test on Bacillus subtilis) was inactive. In addition, in the test with Escherichia coli, the result was inactive.

`C=C1CC[C@H]2[C@@](C)(CC[C@@H](O)[C@@]2(C)CO)[C@@H]1C(=O)/C=C1\CCOC1=O`: the outcome (in the test on Aspergillus niger; in the test with Staphylococcus aureus; in the test with Micrococcus luteus; in test [Candida] sake; in the test with Candida albicans; with Bacillus subtilis) was inactive. For the same molecule, in the test with Escherichia coli, the outcome was inactive.
